Activity calls are given as the source filed them.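 Rule for the calls, unless noted: active = NADPH fluorescence slope more negative than the mean of all samples by about 3 SD, 99.7% confidence; inactive = the rest.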
Assays:
[1] = inhibitors of TNFa-induced NFkB p65 translocation, primary screen, imaging, HUVEC, MLSMR starter and 10KST1 sets (AID 438;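 active = inhibition above 20% together with a positive visual image hit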;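 note: compound added about 3h40 before a 20 min TNFalpha stimulation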;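 for inhibition: signal is the nuclear over cytoplasmic p65 intensity ratio per well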); conditions: HUVEC TNFa-induced p65 nuclear translocation; cell count: measured here: nuclei count (cytotoxicity indicator), at 2.08 µM; inhibition: at 2 µM, stronger effect = higher value, 0% TNFa-plus-vehicle, 100% no-TNFa wells
[2] = reduction of polyQ htt aggregates in cells – imaging, exon1htt(103Q)mCFP cells, high-content imaging, primary screen (AID 483;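 active = visual image review flags a hit and inhibition of aggregation exceeds 20%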;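 note: compound exposure lasted 3 days before fixation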;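 for nuclei count: percent of the per-plate median nuclei count of sample wells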); conditions: exon1htt(103Q)mCFP cell line, aggregate imaging, at 2 µM; inhibition of aggregation: stronger effect = higher value; nuclei count: measured here: cell count, toxicity
[3] = endothelial E-selectin expression blockers – imaging, HUVEC, immunofluorescence, MLSMR starter and 10KST1 sets, primary screen (AID 487;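 active = visually confirmed hit in the image check and inhibition above 20%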;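 for inhibition: signal is fraction of cell area covered by stained E-selectin grains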;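 for nuclei count: 100% = median nuclei count of all wells on the same plate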); conditions: HUVEC TNFalpha-induced E-selectin immunofluorescence imaging, at 2 µM; inhibition: stronger effect = higher value; nuclei count: measured here: cell number, toxicity
[4] = biological target: Voltage-gated potassium channel subunit beta-2 (Rattus norvegicus) (UniProt P62483); test: inhibitors of rat Kvbeta2 reductase activity – biochemical, NADPH fluorescence, primary screen (AID 622;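 active = fluorescence slope higher than the sample average by over 3 SD, cut at about -0.22 in these data, passing the limit was not always enough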;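 note: slope of raw intensity against log time taken from 70 to 1610 s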); conditions: recombinant KvBeta, 4-cyanobenzaldehyde reduction, at 10 µM, stronger effect = higher value
[5] = biological target: Voltage-gated potassium channel subunit beta-2 (Rattus norvegicus) (UniProt P62483); test: enhancers of rat Kvbeta2 NADPH turnover – biochemical, NADPH fluorescence, primary screen (AID 623); conditions: Recombinant KvBeta, NADPH fluorescence decrease slope, 10 min; at 10 µM; stronger effect = lower value;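 note: fluorescence intensity change per second fitted from 20 to 320 s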
[6] = biological target: Muscarinic acetylcholine receptor M4 (Homo sapiens) (UniProt P08173); test: M4-linked GIRK flux change, two-sided – cell-based, HEK293 M4/GIRK, thallium flux, BTC-AM, M4 allosteric agonist project, primary screen (AID 625;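 active = fluorescence slope after compound addition differing from the mean of all tested samples at 99.7% confidence, mostly higher but some lower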;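 note: thallium influx through GIRK channels coupled to M4 in HEK293 cells with BTC-AM dye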); conditions: at 10 µM, actives lie on both sides
Summary of the method: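 Material – HEK293 cells with M4 receptor and GIRK channels · Buffer or medium – pH 7.3 thallium assay buffer · Doses – one dose, 10 µM final · Timing – cells overnight at 37 °C, BTC-AM loading 1 h, reads 2 min total · Measured by – kinetic fluorescence with BTC-AM dye · Controls – carbachol and DMSO controls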

[7] = blockers of RIG-like receptor reporter activation – cell-based, Sendai virus stimulus, luciferase, 10K MLSCN set, TLR/RLR signaling modifier project, primary screen (AID 602276;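 active = inhibition at or above 50% at 10 µM; inactive = inhibition below 50%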;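 note: firefly luciferase from ISG56 promoter only with Renilla not read in this screen; 0% = Sendai virus plus DMSO and 100% = medium plus DMSO without virus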); conditions: HEK293 RL24 IRF3 luciferase reporter, at 10 µM, stronger effect = higher value
[8] = TLR3 IRF3 reporter activation blockers – cell-based, poly I:C stimulus, luciferase, 10K MLSCN set, primary screen (AID 602277;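 active = inhibition of the reporter signal at or above 50%; inactive = inhibition below 50%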); conditions: HEK293-TLR3 RL24 IRF3 luciferase reporter, at 10 µM, stronger effect = higher value
[9] = biological target: Alpha-2C adrenergic receptor (Homo sapiens) (UniProt P18825); test: compounds altering alpha2C-coupled GIRK flux – cell-based, HEK293 alpha2C/GIRK1/2, thallium flux, primary screen (AID 624;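 active = fluorescence slope after compound addition differing from the mean of all screened samples at 99.7% confidence, in either direction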;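 note: slope of fluorescence ratio to pre-addition baseline per second over 15 to 24 s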); conditions: thallium flux BTC fluorescence, at 10 µM, actives lie on both sides
[10] = inhibitors of larval lipid processing in zebrafish, primary screen, whole organism, PED6 fluorescence, gall bladder and intestine (AID 686;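 active = a full or partial loss of lipid-probe fluorescence in the fish gall bladder, intestine or both, judged by eye; inactive = no fluorescence loss, or compound toxic to the fish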;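 note: larvae 5 to 7 days old with five fish per well; signal comes from phospholipase A2 cleavage of quenched PED6 carried via bile; overnight exposure to compound and PED6 before scoring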); conditions: Zebrafish larvae PED6 lipid processing, fluorescence scoring; screened at 20 µM (by protocol)
Summary of the method: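 system = live zebrafish larvae aged 5-7 days, whole organism | probe or stimulus = ingested quenched lipid PED6 at 100 nM | doses = 20 µM single dose | timing = overnight exposure | detection = fluorescence microscopy with visual scoring of gall bladder and intestine | read-out = visual per-well fluorescence inhibition score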

Alpha-2C adrenergic receptor (Homo sapiens), sequence (P18825 whole entry, looked up): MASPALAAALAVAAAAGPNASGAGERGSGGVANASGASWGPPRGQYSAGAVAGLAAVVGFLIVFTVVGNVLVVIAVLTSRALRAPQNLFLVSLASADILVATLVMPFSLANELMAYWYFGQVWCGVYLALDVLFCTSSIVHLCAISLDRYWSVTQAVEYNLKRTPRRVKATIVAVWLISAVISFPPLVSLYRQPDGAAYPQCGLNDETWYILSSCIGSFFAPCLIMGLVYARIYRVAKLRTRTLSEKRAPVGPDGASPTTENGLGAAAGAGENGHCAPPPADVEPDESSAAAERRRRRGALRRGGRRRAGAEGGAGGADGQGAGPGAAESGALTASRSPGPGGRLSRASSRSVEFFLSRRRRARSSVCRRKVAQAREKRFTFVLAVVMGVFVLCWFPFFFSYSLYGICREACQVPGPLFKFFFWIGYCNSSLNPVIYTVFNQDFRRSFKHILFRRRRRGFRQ
Muscarinic acetylcholine receptor M4 (Homo sapiens), sequence (P08173 whole entry, looked up): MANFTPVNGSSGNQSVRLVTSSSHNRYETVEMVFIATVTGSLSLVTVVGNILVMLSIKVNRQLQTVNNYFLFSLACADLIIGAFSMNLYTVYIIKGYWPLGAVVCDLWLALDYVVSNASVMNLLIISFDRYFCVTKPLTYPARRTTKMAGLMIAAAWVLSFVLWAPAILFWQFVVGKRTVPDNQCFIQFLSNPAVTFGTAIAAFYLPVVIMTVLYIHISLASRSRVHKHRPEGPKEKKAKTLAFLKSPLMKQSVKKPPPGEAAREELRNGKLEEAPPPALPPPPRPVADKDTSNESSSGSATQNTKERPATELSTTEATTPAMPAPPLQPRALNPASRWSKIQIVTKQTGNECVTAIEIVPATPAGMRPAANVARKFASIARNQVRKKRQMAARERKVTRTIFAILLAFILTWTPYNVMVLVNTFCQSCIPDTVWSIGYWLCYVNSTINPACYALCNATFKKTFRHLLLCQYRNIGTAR
Voltage-gated potassium channel subunit beta-2 (Rattus norvegicus), sequence (P62483 whole entry, looked up): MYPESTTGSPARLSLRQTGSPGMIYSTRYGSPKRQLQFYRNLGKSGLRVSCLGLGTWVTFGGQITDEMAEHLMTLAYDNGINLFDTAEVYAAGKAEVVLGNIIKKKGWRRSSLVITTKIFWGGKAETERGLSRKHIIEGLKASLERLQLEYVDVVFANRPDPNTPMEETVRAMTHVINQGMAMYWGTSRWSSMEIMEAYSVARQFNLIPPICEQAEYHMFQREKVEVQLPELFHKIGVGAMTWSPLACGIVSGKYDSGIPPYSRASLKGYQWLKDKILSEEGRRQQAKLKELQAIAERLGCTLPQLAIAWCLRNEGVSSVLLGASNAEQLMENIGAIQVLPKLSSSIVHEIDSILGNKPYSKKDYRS

| Structure (SMILES) | cell count [1] | inhibition [1] | inhibition of aggregation [2] | nuclei count [2] [%] | inhibition [3] | nuclei count [3] [%] | fluorescence slope [4] | NADPH fluorescence slope [5] | fluorescence slope [6] | inhibition [7] | inhibition [8] | slope [9] | outcome [10] |
| --- | --- | --- | --- | --- | --- | --- | --- | --- | --- | --- | --- | --- | --- |
| O=C(CN1C(=O)c2cccc3cccc1c23)N1CCN(c2ccccc2)CC1 | 512 | -50% (inactive) | 2.8% (inactive) | 108 | -27.9% (inactive) | 101 | -0.127 (inactive) | -6.1e-06 (inactive) | 0.00738 (inactive) | -2.31% (inactive) | 2.78% (inactive) |  |  |
| O=C(Nc1ccc2c(c1)OCO2)c1nn(-c2ccccc2)c(=O)c2ccccc12 | 417 | 7.1% (inactive) | -7.3% (inactive) | 93.9 |  | 150 | -0.621 (inactive) | 2e-05 (inactive) |  | 13.5% (inactive) | 11.4% (inactive) | 0.00664 (inactive) |  |
| COc1cc(OC)cc(-n2nnnc2SCC(=O)N2CCCC2)c1 | 740 | -7.3% (inactive) | 18.3% (inactive) | 94.2 | 12% (inactive) | 103 | -0.622 (inactive) | 1.7e-05 (inactive) | 0.0053 (inactive) | 15.1% (inactive) | 23.1% (inactive) |  |  |
| CCn1cnc2cc(NCc3cccc(OC)c3O)ccc21 | 322 | -2.8% (inactive) | -3.1% (inactive) | 94.7 | -18.2% (inactive) | 88 | -0.437 (inactive) | -4.8e-05 (inactive) | 0.00434 (inactive) | -3.88% (inactive) | -26.2% (inactive) |  |  |
| Cc1cc2cc(CNC(=O)c3ccc4c(c3)OCO4)ccc2[nH]1 | 442 | 2.9% (inactive) | 0.1% (inactive) | 106 |  | 150 | -0.503 (inactive) | -1.1e-05 (inactive) |  | -10.5% (inactive) | -25.2% (inactive) | 0.00502 (inactive) |  |
| C=CCn1c(=O)[nH]c2cc(C(=O)N3CCN(c4ccc(C(C)=O)cc4)CC3)ccc2c1=O | 359 | -1.8% (inactive) | 20.3% (inactive) | 101 | -161% (inactive) | 106 | -0.464 (inactive) | 1.5e-05 (inactive) | 0.00531 (inactive) | -1.65% (inactive) | -9.26% (inactive) |  |  |
| CCOC(=O)c1cc2sccc2n1CC(=O)Nc1ccc2c(c1)OCCO2 | 513 | -14.9% (inactive) | -25.9% (inactive) | 108 | 12.2% (inactive) | 117 | -0.61 (inactive) | 4.2e-06 (inactive) | 0.00667 (inactive) | -5.94% (inactive) | -4.31% (inactive) |  |  |
| C[C@H](NC(=O)Nc1cccc(C(F)(F)F)c1)C(=O)O | 759 | 0.4% (inactive) | 14.4% (inactive) | 98 | -1.7% (inactive) | 92.5 | -0.547 (inactive) | 1.5e-05 (inactive) | 0.00427 (inactive) | 27.2% (inactive) | 22.6% (inactive) |  |  |
| NC(=O)C1CCN(CC(=O)N2c3ccccc3CCc3ccccc32)CC1 | 409 | -16.8% (inactive) | -2.8% (inactive) | 107 | -20.9% (inactive) | 154 | -0.587 (inactive) | -5.7e-05 (inactive) | 0.00441 (inactive) | 15.6% (inactive) | 23.9% (inactive) |  |  |
| COc1cccc(C(=O)Nc2ccc(NC(=O)C(C)(C)C)cn2)c1 | 444 | 9.8% (inactive) | -12.7% (inactive) | 120 |  | 135 | -0.571 (inactive) | -9.6e-06 (inactive) | 0.00623 (inactive) | 36% (inactive) | 21.1% (inactive) |  |  |
| CC(C)CN(CC(C)C)c1nc(N)c(C#N)c(CC#N)c1C#N | 326 | -7% (inactive) | 9% (inactive) | 102 | -60.7% (inactive) | 120 | -0.318 (inactive) | -5e-05 (inactive) |  |  | 62.5% (active) | 0.00502 (inactive) | inactive |
| O=C(Nc1c(-c2ccccc2)nc2ccccn12)c1ccco1 | 466 | -7.2% (inactive) | 8.4% (inactive) | 103 | 13.2% (inactive) | 109 | -0.56 (inactive) | 4.7e-05 (inactive) | 0.00475 (inactive) | -7.17% (inactive) | -12.7% (inactive) |  |  |
| CC1(C)CC(=O)c2c(O)cc(O)cc2O1 | 652 | -15.6% (inactive) | -5.4% (inactive) | 83.3 | -55.7% (inactive) | 99.8 | -0.482 (inactive) | -4.2e-05 (inactive) | 0.00586 (inactive) | 5.4% (inactive) | -1.77% (inactive) |  |  |
| COCCNC(=O)CSc1nc(-c2ccc(OC)c(OC)c2)cc(C(F)(F)F)n1 | 430 | 3.4% (inactive) | -8.2% (inactive) | 104 | -34.3% (inactive) | 115 | -0.445 (inactive) | -0.000127 (inactive) | 0.00332 (inactive) | 17.7% (inactive) | 14.6% (inactive) |  |  |
| COc1cccc(-n2nnnc2SCC(=O)NCc2ccco2)c1 | 423 | -3.3% (inactive) | -7.7% (inactive) | 94 | -44.9% (inactive) | 128 | -0.548 (inactive) | -2.6e-05 (inactive) | 0.00522 (inactive) | 19.3% (inactive) | 21.4% (inactive) |  |  |
| COc1ccccc1CN1C(=O)CCC1(C)C(=O)NC1CCCCCC1 (stereo not given) | 452 | 5.3% (inactive) | 14.8% (inactive) | 63.8 | -184% (inactive) | 115 | -0.44 (inactive) | 0.000132 (inactive) | 0.00525 (inactive) | 0.126% (inactive) | 9.28% (inactive) |  |  |
| CCN(CC)c1ccc(NC(=O)c2cncc(Br)c2)cc1 | 218 | 0.6% (inactive) | 28% (inactive) | 86.8 | -31.6% (inactive) | 104 | -0.59 (inactive) | -6e-05 (inactive) | 0.00416 (inactive) | -32.8% (inactive) | -129% (inactive) |  |  |
| Cc1c(C(=O)NCc2cccnc2)sc2ncn(CC(=O)N3CCCCC3C)c(=O)c12 (stereo not given) | 477 | -7% (inactive) | -3.4% (inactive) | 89.7 | -51.3% (inactive) | 70.3 | -0.555 (inactive) | -1.4e-05 (inactive) | 0.00535 (inactive) | 18.5% (inactive) | 23.8% (inactive) |  |  |

— PubChem BioAssay
